The source made the active and inactive calls. The rule behind the calls is not given here.
How the values were obtained:
LoVo = assay: Antiproliferative activity against human LoVo cells assessed as inhibition of cell viability measured for 6 to 7 days by cell titer glo assay; assay type: functional, cell-based
Method in brief: (§1)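 Cells seeded in recommended growth medium, incubated overnight at 37°C in 5% CO2, then exposed to serial dilutions of inhibitor for 6–7 d. A parallel plate was read with CellTiter-Glo at compound addition as a T=0 value. The luminescent viability readout had no-cell background subtracted and was expressed as % of DMSO control.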

SW-620 [1] = assay: Antiproliferative activity against human SW620 cells assessed as inhibition of cell viability measured for 6 to 7 days by cell titer glo assay; assay type: functional, cell-based
Method in brief: (§2)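 Cells seeded in recommended growth medium, held overnight at 37°C in 5% CO2, then exposed to serial dilutions of inhibitor for 6–7 d. A time-zero plate was read with CellTiter-Glo at dosing. Luminescent viability read at the end. No-cell wells subtracted as background, data expressed as percent of DMSO control.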

HCT-8 = assay: Antiproliferative activity against human HCT-8 cells assessed as inhibition of cell viability measured for 6 to 7 days by cell titer glo assay; assay type: functional, cell-based
Method in brief: (§3)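 Tumor lines plated in recommended growth media, overnight at 37°C, 5% CO2, then given serial dilutions; a T=0 plate read with CellTiter-Glo at dosing. After 6–7 d of exposure, viability read by CellTiter-Glo luminescence. No-cell wells subtracted, data expressed as % of DMSO control.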

COLO-320-HSR = assay: Antiproliferative activity against human COLO 320HSR cells assessed as inhibition of cell viability measured for 6 to 7 days by cell titer glo assay; assay type: functional, cell-based; method in brief: as §3
U2OS = assay: Antiproliferative activity against human U2OS cells assessed as inhibition of cell viability measured for 6 to 7 days by cell titer glo assay; assay type: functional, cell-based
MCF7 = assay: Antiproliferative activity against human MCF7 cells assessed as inhibition of cell viability measured for 6 to 7 days by cell titer glo assay; assay type: functional, cell-based; method in brief: as §1
T47D = assay: Antiproliferative activity against human T47D cells assessed as inhibition of cell viability measured for 6 to 7 days by cell titer glo assay; assay type: functional, cell-based; method in brief: as §2
OVCAR-3 = assay: Antiproliferative activity against human OVCAR-3 cells assessed as inhibition of cell viability measured for 6 to 7 days by cell titer glo assay; assay type: functional, cell-based; method in brief: as §2
A2780 = assay: Antiproliferative activity against human A2780 cells assessed as inhibition of cell viability measured for 6 to 7 days by cell titer glo assay; assay type: functional, cell-based; method in brief: as §3
ASPC1 = assay: Antiproliferative activity against human ASPC1 cells assessed as inhibition of cell viability measured for 6 to 7 days by cell titer glo assay; assay type: functional, cell-based; method in brief: as §3
MIA PaCa-2 = assay: Antiproliferative activity against human Mia PaCa cells assessed as inhibition of cell viability measured for 6 to 7 days by cell titer glo assay; assay type: functional, cell-based; method in brief: as §1
SK-MEL-2 = assay: Antiproliferative activity against human SK-MEL-2 cells assessed as inhibition of cell viability measured for 6 to 7 days by cell titer glo assay; assay type: functional, cell-based; method in brief: as §2
SK-MEL-28 = assay: Antiproliferative activity against human SK-MEL-28 cells assessed as inhibition of cell viability measured for 6 to 7 days by cell titer glo assay; assay type: functional, cell-based; method in brief: as §2
SW 954 = assay: Antiproliferative activity against human SW 954 cells assessed as inhibition of cell viability measured for 6 to 7 days by cell titer glo assay; assay type: functional, cell-based; method in brief: as §2
[2] = Antiproliferative activity against human HuNS1 cells assessed as inhibition of cell viability measured for 6 to 7 days by cell titer glo assay; assay type: functional, cell-based; method in brief: as §1
SU-DHL-16 = assay: Antiproliferative activity against human SU-DHL-16 cells assessed as inhibition of cell viability measured for 6 to 7 days by cell titer glo assay; assay type: functional, cell-based; method in brief: as §2
RL = assay: Antiproliferative activity against human RL cells assessed as inhibition of cell viability measured for 6 to 7 days by cell titer glo assay; assay type: functional, cell-based; method in brief: as §2
NAMALVA = assay: Antiproliferative activity against human NAMALWA cells assessed as inhibition of cell viability measured for 6 to 7 days by cell titer glo assay; assay type: functional, cell-based; method in brief: as §1
[3] = Antiproliferative activity against human Hs 445 cells assessed as inhibition of cell viability measured for 6 to 7 days by cell titer glo assay; assay type: functional, cell-based; method in brief: as §1
[4] = Antiproliferative activity against human Kasumi-2 cells assessed as inhibition of cell viability measured for 6 to 7 days by cell titer glo assay; assay type: functional, cell-based; method in brief: as §1
[5] = Antiproliferative activity against human Tanoue cells assessed as inhibition of cell viability measured for 6 to 7 days by cell titer glo assay; assay type: functional, cell-based; method in brief: as §2
CMK = assay: Antiproliferative activity against human CMK cells assessed as inhibition of cell viability measured for 6 to 7 days by cell titer glo assay; assay type: functional, cell-based; method in brief: as §3
EM-2 = assay: Antiproliferative activity against human EM-2 cells assessed as inhibition of cell viability measured for 6 to 7 days by cell titer glo assay; assay type: functional, cell-based; method in brief: as §3
BV-173 = assay: Antiproliferative activity against human BV-173 cells assessed as inhibition of cell viability measured for 6 to 7 days by cell titer glo assay; assay type: functional, cell-based; method in brief: as §3
CCRF-CEM = assay: Antiproliferative activity against human CCRF-CEM cells assessed as inhibition of cell viability measured for 6 to 7 days by cell titer glo assay; assay type: functional, cell-based; method in brief: as §3
[6] = Antiproliferative activity against human MJ cells assessed as inhibition of cell viability measured for 6 to 7 days by cell titer glo assay; assay type: functional, cell-based; method in brief: as §1
SW-620 [7] = assay: Antitumor activity in human SW620 cells xenografted in SCID mouse assessed as reduction in tumor growth at 25 to 100 mg/kg, ip administered once daily for 5 consecutive days with 2 days off scheduled for 3 cycles measured upto 60 days; assay type: functional, organism-based; conditions: dose 25-100 mg/kg, time 60.0 day
[8] = Toxicity in SCID nude mouse xenografted with human MCF7 cells assessed as drug tolerance at 50 to 100 mg/kg, ip administered once daily for 5 consecutive days with 2 days off scheduled for 3 cycles measured upto 60 days; assay type: organism-based; conditions: in vivo, 1440 h, dose 50-100 mg/kg, time < 60 day
[9] = Toxicity in SCID nude mouse xenografted with human A549 cells assessed as body weight loss at 25 to 100 mg/kg, ip administered once daily for 5 consecutive days with 2 days off scheduled for 3 cycles measured upto 60 days relative to control; assay type: organism-based; conditions: in vivo, 1440 h, dose 25-100 mg/kg, time < 60 day
[10] = Toxicity in SCID nude mouse xenografted with human MCF7 cells assessed as body weight loss at 50 to 100 mg/kg, ip administered once daily for 5 consecutive days with 2 days off scheduled for 3 cycles measured upto 60 days; assay type: organism-based; conditions: in vivo, 1440 h, dose 50-100 mg/kg, time < 60 day
[11] = Toxicity in SCID nude mouse xenografted with human HL-60 cells assessed as body weight loss at 100 mg/kg, ip administered once daily for 5 consecutive days with 2 days off scheduled for 2 cycles measured upto 60 days; assay type: organism-based; conditions: in vivo, 1440 h, time < 60 day
MV-4-11 (human) = assay: Antitumor activity in human MV-4-11 cells xenografted in NOD-SCID mouse assessed as median survival time at 10 mg/kg, ip administered once daily for 5 consecutive days with 2 days off scheduled for 3 cycles measured upto 120 days; conditions: time <= 120 day
A549 = assay: Antitumor activity in human A549 cells xenografted in nude mouse assessed as reduction in tumor growth at 25 to 100 mg/kg, ip administered once daily for 5 consecutive days with 2 days off scheduled for 3 cycles measured upto 60 days; conditions: dose 25-100 mg/kg, time <= 60.0 day

Compound `CCn1cc(-c2ccnc3[nH]c(-c4cccc(CN(C)C)c4)cc23)c(-c2ccc(NC(=O)N(C)C)cc2)n1` [GSK-1070916] has an EC50 (LoVo) of 7 nM, an EC50 (SW-620 [1]) of 8 nM and an EC50 (HCT-8) of 38 nM. For the same compound, the EC50 (COLO-320-HSR) was 92 nM, the EC50 (U2OS) was 34 nM and the EC50 (MCF7) was 13 nM. For the same compound, the EC50 (T47D) was 13 nM, the EC50 (OVCAR-3) was 3 nM and the EC50 (A2780) was 5 nM. For the same compound, the EC50 (ASPC1) was 2 nM, the EC50 (MIA PaCa-2) was 3 nM and the EC50 (SK-MEL-2) was 2 nM. For the same compound, the EC50 (SK-MEL-28) was 7 nM, the EC50 (SW 954) was 11 nM and the EC50 [2] was 9 nM. For the same compound, the EC50 (SU-DHL-16) was 4 nM, the EC50 (RL) was 10 nM and the EC50 (NAMALVA) was 6 nM. The EC50 [3] was 5 nM, the EC50 [4] was 6 nM and the EC50 [5] was 1480 nM. For the same compound, the EC50 (CMK) was 27 nM, the EC50 (EM-2) was 4 nM and the EC50 (BV-173) was 5 nM. For the same compound, the EC50 (CCRF-CEM) was 7 nM, the EC50 [6] was 7 nM and the Activity (SW-620 [7]) was “inactive”. For the same compound, the Activity [8] was “Toxic”, the Activity [9] was under 15% and the Activity [10] was “Toxic”. The Activity [11] was “Toxic”, the MST (MV-4-11 (human)) was 70 days and the Activity (A549) was “Active”.

— ChEMBL document CHEMBL5705886, “GSK1070916, a potent Aurora B/C kinase inhibitor with broad antitumor activity in tissue culture cells and human tumor xenograft models” (Mol Cancer Ther, 2009)
